MLL AF4-AF9 inh – MLL-AF4/AF9 protein interaction inhibition; P42568; AlphaScreen, biotin-AF4 peptide binding to FLAG-AF9; inhibition, % at 10 µM; 350,000 tested, 0.47% active; AID 651704;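 active = every replicate reaching a set inhibition limit, whatever the replicate mean, cut at about 25% in these data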
Target sequence (P42568 whole entry, looked up): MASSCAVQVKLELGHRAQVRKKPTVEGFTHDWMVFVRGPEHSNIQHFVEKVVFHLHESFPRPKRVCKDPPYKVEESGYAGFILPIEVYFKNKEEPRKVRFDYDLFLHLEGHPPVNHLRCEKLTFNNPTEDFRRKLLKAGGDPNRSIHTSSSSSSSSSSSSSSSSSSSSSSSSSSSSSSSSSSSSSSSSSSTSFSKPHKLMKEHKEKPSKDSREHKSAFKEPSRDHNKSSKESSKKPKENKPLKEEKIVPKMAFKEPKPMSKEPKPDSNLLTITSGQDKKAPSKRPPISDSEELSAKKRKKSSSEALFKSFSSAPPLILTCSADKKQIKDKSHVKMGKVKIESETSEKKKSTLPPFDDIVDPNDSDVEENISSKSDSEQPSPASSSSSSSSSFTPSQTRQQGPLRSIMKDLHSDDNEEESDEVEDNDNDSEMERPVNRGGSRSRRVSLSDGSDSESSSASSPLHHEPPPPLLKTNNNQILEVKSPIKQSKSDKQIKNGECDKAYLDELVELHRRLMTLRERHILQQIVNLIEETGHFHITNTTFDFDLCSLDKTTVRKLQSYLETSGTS
ERp5 inh – ERp5 (human) disulfide isomerase inhibition; inhibition, % at 9.99 µM; 350,000 tested, 0.05% active; Q15084; AID 651711; ERp5 insulin aggregation, absorbance 650 nm, 90 min;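 active = mean replicate inhibition above about 25%, with every replicate also reaching it, limit read from the data, passing the limit was not always enough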
FGF22 binding – binders of recombinant human FGF22 by thermal shift; SYPRO orange fluorescence; percent of sucrose octasulfate shift, DMSO zero; activity (Tm shift, normalised), % at 9.99 µM; 340,000 tested, 1.5% active; AID 651658;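 active = mean Tm shift, scaled 0 neutral to 100 positive control, at about 1.3% or above, every replicate too, limit read from the data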
Target sequence (Q9HCT0 whole entry, looked up): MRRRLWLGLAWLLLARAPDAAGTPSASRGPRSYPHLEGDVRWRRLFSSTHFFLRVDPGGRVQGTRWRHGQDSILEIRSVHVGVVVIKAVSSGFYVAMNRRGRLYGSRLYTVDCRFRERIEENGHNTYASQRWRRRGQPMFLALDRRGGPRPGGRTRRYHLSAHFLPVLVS
FN deposition inh – fibronectin deposition inhibition. 350,000 tested, 0.086% active. AH1F fibroblasts, Alexa488-fibronectin deposition fluorescence, overnight. inhibition, % at 12.6 µM;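 active = mean inhibition across replicates of 30% or more, regardless of how many single replicates reach that level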
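Assay system: AH1F fibroblast monolayer, labelled fibronectin deposition. Amount: 10000 cells per well. Also added: labelled fibronectin 24 nM. Compound: single-point pinned compound. Incubation: cell attachment 1 h, compound and FN exposure overnight. Detection: fluorescence after three HBSS washes, excitation 485 nm, emission 525 nm. Read-out: inhibition of fibronectin deposition signal.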
PDI turbidity – inhibitors of human protein disulfide isomerase. 350,000 tested, 0.052% active. inhibition, % at 10 µM. AID 588391. P07237. PDI insulin aggregation turbidity, A650, 90 min;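 active = mean inhibition across replicates of 30% or more, whatever share of single replicates reach that level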
ARNT TACC3 PPI – disrupts binding between human ARNT and TACC3. Q9Y6A5. inhibition, % at 9.99 µM. AlphaScreen His-ARNT PAS-B/GST-TACC3 binding, luminescence; TACC3 fragment carries E629A point mutation. 390,000 tested, 0.66% active;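 active = mean inhibition of replicates at least 50% and at least half of replicates each reaching 50%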
Of the large screens only hits and unclear results are named; the others gave an inactive call. In the library only some 2.1% were active in any assay of this set; here they are far more common.

CCN1C(=O)C2C(c3ccccc3F)NC(Cc3ccc(O)cc3)(C(=O)OC)C2C1=O (centres undefined)	PDI turbidity 52.7 (no result: MLL AF4-AF9 inh, ERp5 inh, FGF22 binding)
COc1ccc(S(=O)(=O)N(C)C[C@H]2Oc3c(NC(=O)c4ccncc4)cccc3C(=O)N([C@@H](C)CO)C[C@H]2C)cc1	none (no result: FN deposition inh, PDI turbidity)
Cc1ccccc1-c1cccc([C@@H]2C[C@H]3[C@H](CON3C)CN2Cc2ccccc2)c1	FN deposition inh active
CCSc1n[nH]c2nc3c(c(=O)n12)C1(CCCCC1)Cc1ccccc1-3	none
Cc1ccc2[nH]c(=O)cc(C(=O)OC(C)C)c2c1	FGF22 binding 43
O=C(CSc1nc(-c2ccccc2)nc2ccc(F)cc12)Nc1ccc(C(=O)O)cc1	FGF22 binding 6.0
CO[C@@H]1CN(C)C(=O)c2cc(NC(=O)CC(F)(F)F)ccc2OC[C@H](C)N(C(=O)C2CCOCC2)C[C@H]1C	none (no result: ERp5 inh, PDI turbidity, ARNT TACC3 PPI)
CN1c2ccc(-c3cccc(C#N)c3)cc2[C@H]2[C@H](CCN2C(=O)NC2CCCC2)[C@@H]1CO	none (no result: FGF22 binding, PDI turbidity, ARNT TACC3 PPI)
CCN(C(=O)CSc1nnc(NCc2ccccc2)s1)C1CCS(=O)(=O)C1 (centres undefined)	FGF22 binding 43
C[C@@H]1CN([C@@H](C)CO)C(=O)c2cc(NC(=O)Nc3ccc(C(F)(F)F)cc3)ccc2O[C@H]1CN(C)C(=O)Nc1ccccc1	none (no result: FN deposition inh, PDI turbidity)
O=C(C[C@@H]1C[C@H]2c3cc(NC(=O)C4CCOCC4)ccc3O[C@H]2[C@@H](CO)O1)NCc1ccccn1	none (no result: PDI turbidity)
O=C(CSc1nnnn1C1CC1)Nc1cc(S(=O)(=O)N2CCCC2)ccc1Cl	FGF22 binding 43
COc1ccccc1CNC(=O)C[C@@H]1C[C@H]2c3cc(NC(=O)NC4CCCC4)ccc3O[C@H]2[C@H](CO)O1	none (no result: PDI turbidity)
Cc1noc(C)c1NC(=O)Nc1cccc2c1O[C@@H](CN(C)C(=O)Nc1ccccc1)[C@@H](C)CN([C@@H](C)CO)C2=O	none (no result: FN deposition inh, PDI turbidity)
COc1ccc(N=C2NC(=O)/C(=C/C=C/c3ccccc3)S2)cc1	none
O=C(OCC1OC(n2cc(Br)c(=O)[nH]c2=O)C(Br)C1O)c1ccccc1 (centres undefined)	none
C[C@@H]1CN([C@@H](C)CO)C(=O)Cc2cc(N(C)C)ccc2O[C@@H]1CN(C)C(=O)Nc1ccc2c(c1)OCO2	none (no result: PDI turbidity)
CN(C)c1ccc(CNCC2CCCO2)cc1 (centres undefined)	none
O=C(CSc1ccc(F)cc1)N1CCN(S(=O)(=O)c2ccccc2)CC1	FGF22 binding 44
CC(/C=N/Nc1nc(C)cc(=O)[nH]1)=C\c1ccccc1	FGF22 binding 43 (no result: ARNT TACC3 PPI)
C[C@@H]1CN([C@H](C)CO)C(=O)c2cc(NC(=O)C3CCCCC3)ccc2O[C@H]1CN(C)Cc1ccccc1	none (no result: FN deposition inh, PDI turbidity)
O=C(O)COc1ccccc1/C=N/NC(=O)CSc1nc2ccccc2n1Cc1ccc(Cl)cc1	FGF22 binding 1.4
CN(C)CC/C=C1\c2ccccc2Sc2ccc(Cl)cc21	none
CNC(=O)c1ccc(-c2ccc(OC)cc2)s1	none (no result: MLL AF4-AF9 inh, ERp5 inh, FGF22 binding, FN deposition inh)
COc1ccc(NC(=O)N(C)C[C@@H]2OCCCC[C@@H](C)Oc3ccc(NS(=O)(=O)c4ccc(F)cc4)cc3C(=O)N([C@@H](C)CO)C[C@H]2C)cc1	none (no result: FN deposition inh, PDI turbidity)
CN1[C@@H]2c3ccc(-c4cccc(F)c4)c(=O)n3C[C@H]1[C@H](CO)[C@H]2C(=O)NCc1ccccc1	none (no result: FN deposition inh, PDI turbidity)
O=C(Nc1nccc(-c2cccs2)n1)c1cccs1	none (no result: MLL AF4-AF9 inh, ERp5 inh, FGF22 binding, FN deposition inh)
COc1cc(/C=N\NC(=O)CC#N)ccc1OC/C=C/c1ccccc1	ARNT TACC3 PPI 69
COc1ccc2c3c(n(C)c2c1)[C@H](CO)N(Cc1ccc(F)cc1)CC31CCN(CC2CC2)CC1	none (no result: FN deposition inh, PDI turbidity, ARNT TACC3 PPI)
O=S(=O)(c1ccc(F)cc1)N1CCN(C(=S)NCc2ccccc2)CC1	FGF22 binding 44
COc1ccc(N2CCN(Cc3nc4c(c(=O)n(C)c(=O)n4C)n3Cc3cccc(C)c3)CC2)cc1	MLL AF4-AF9 inh 33 (no result: PDI turbidity)
Cc1noc(C)c1S(=O)(=O)N(C)C[C@H]1OCCCC[C@@H](C)Oc2ccc(NS(=O)(=O)c3cccs3)cc2C(=O)N([C@@H](C)CO)C[C@H]1C	none (no result: FN deposition inh, PDI turbidity)
CCCCC(C(=O)O)C(C)CC(=O)Nc1nncs1 (centres undefined)	FGF22 binding 43
CCC(=O)N1CCC2(CC1)Oc1ccc(Cl)cc1C(=O)C21CC(c2ccccc2)=NO1 (centres undefined)	none
O=C(CNC(=O)c1cccnc1)N/N=C/c1ccc(O)cc1O	ARNT TACC3 PPI 80
CC1=[N+](C)N(c2ccccc2)C(=O)C1N=Cc1c(Cl)cccc1Cl (centres undefined)	FGF22 binding 43.2
COCCNC(=O)C[C@H]1CC[C@@H](NC(=O)NC2CCCCC2)[C@H](CO)O1	none (no result: FN deposition inh, PDI turbidity)
O=C(Nc1nnc(-c2ccco2)o1)c1cccc(N2C(=O)CCC2=O)c1	ARNT TACC3 PPI 49
Cc1cc2nnc(SCC(=O)N(C)C3CCS(=O)(=O)C3)n2c2ccccc12 (centres undefined)	FGF22 binding 43.1
CN(C)C(=O)[C@]1(Cc2ccccc2CN=[N+]=[N-])N=C(c2ccc(OCCCO)cc2)O[C@@H]1c1ccccc1	none (no result: FN deposition inh, PDI turbidity)
Oc1ccc(CN2CCN(c3ccccc3)CC2)c2cccnc12	none (no result: MLL AF4-AF9 inh, FGF22 binding, FN deposition inh)
O=C(/C=C/C(=O)N1CCc2ccccc2C1)N1CCc2ccccc2C1	none (no result: ARNT TACC3 PPI)
Nc1ccc(S(=O)(=O)NNC(=O)C(=O)NNc2ccccn2)cc1	ARNT TACC3 PPI 73.6 (no result: MLL AF4-AF9 inh, FGF22 binding, FN deposition inh)
c1cc(CNCC2CCCO2)ccn1 (centres undefined)	FGF22 binding 43 (no result: ARNT TACC3 PPI)
NC(=O)N/N=C/c1sc(N2CCCCC2)nc1-c1cccs1	MLL AF4-AF9 inh 30
CC(C)NC(=O)N[C@@H]1CC[C@@H](CC(=O)O)O[C@@H]1CO	none (no result: PDI turbidity)
COc1ccccc1N(CC(=O)N/N=C/c1c(O)ccc2ccccc12)S(C)(=O)=O	ARNT TACC3 PPI 82.7 (no result: MLL AF4-AF9 inh, ERp5 inh, FGF22 binding)
C[C@H]1CN([C@@H](C)CO)C(=O)CCCn2nncc2CO[C@H]1CN(C)Cc1ccc(Cl)c(Cl)c1	none (no result: PDI turbidity)
N#Cc1cccn1-c1nccs1	FGF22 binding 43.3 (no result: FN deposition inh)
O=S(=O)(O)c1cc(O)c2c(O)c(N=Nc3cc(Cl)ccc3O)c(S(=O)(=O)O)cc2c1	ARNT TACC3 PPI 69 (no result: MLL AF4-AF9 inh, ERp5 inh, FGF22 binding, FN deposition inh)
C=CCn1c(Cc2ccccc2)n[nH]c1=S	none
CC(C)COc1ccc(C(=O)OCCN2CCOCC2)cc1	none (no result: MLL AF4-AF9 inh, ERp5 inh, FGF22 binding, FN deposition inh)
COc1ccccc1/C=C\C(=O)NCC(=O)N/N=C/c1ccc(O)cc1O	ARNT TACC3 PPI 54
O=C(Nc1ccccc1)Nc1cc(OCC(F)(F)F)cc(OCC(F)(F)F)c1	FGF22 binding 43.6 (no result: ARNT TACC3 PPI)
CN1CCC(=NNC(=O)C(=O)Nc2ccccc2F)CC1	FGF22 binding 43 (no result: ARNT TACC3 PPI)
CC(C)NC(=O)Nc1cccc2c1O[C@H](CN(C)Cc1ccc(Oc3ccccc3)cc1)[C@@H](C)CN([C@@H](C)CO)C2=O	ARNT TACC3 PPI active (no result: FN deposition inh, PDI turbidity)
Cc1noc(C)c1S(=O)(=O)Nc1ccc2c(c1)C(=O)N([C@H](C)CO)C[C@H](C)[C@@H](CN(C)S(=O)(=O)c1ccc(F)cc1)OCCCC[C@H](C)O2	none (no result: FN deposition inh, PDI turbidity)

Screening data as filed in PubChem BioAssay.
